How the values were obtained:
Assay type in all cases: functional
[1] = species: Oryctolagus cuniculus; assay: In vitro inhibitory concentration measured against U-46,619 (1 uM) induced aggregation of washed platelets (WP) in rabbit
[2] = species: Rattus norvegicus; assay: In vitro inhibitory concentration measured against U-46,619 (30 nM) induced contraction for rat aorta
[3] = species: Rattus norvegicus; assay: In vitro inhibitory concentration measured against collagen ([…]) induced aggregation of washed platelets (WP) in rat
How it was run: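 Rat washed platelets; aggregation triggered with collagen at 4 µg/mL; inhibitory concentration reported as IC50, following a procedure from earlier work.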

[4] = species: Oryctolagus cuniculus; assay: In vitro inhibitory concentration measured against U-46,619 (1 uM) induced aggregation of washed platelets (WP) in rabbit; N-Negative

| Structure (SMILES) | IC50 [1] [µM] | IC50 [2] [µM] | IC50 [3] [µM] | IC50 [4] |
| --- | --- | --- | --- | --- |
| O=C(O)CCCCCNS(=O)(=O)c1ccccc1 |  | > 140 | > 14.5 | Negative |
| O=C(O)CCCCCCCCCCCO |  |  |  | Negative |
| O=C(O)CCCCNS(=O)(=O)c1ccccc1 |  | > 140 | > 14.5 | Negative |
| O=C(O)COc1ccc(CCNS(=O)(=O)c2ccccc2)cc1 [SULOTROBAN] | 0.3 |  |  |  |
| CCCCCCC(O)CCCCCCCCCCC(=O)O (configuration not stated) |  |  |  | Negative |
| O=C(O)CCCNS(=O)(=O)c1ccccc1 |  | > 140 | > 14.5 | Negative |

More lines, in order of falling IC50 [3], values ahead:

| IC50 [1] [µM] | IC50 [2] [µM] | IC50 [3] [µM] | IC50 [4] | Structure (SMILES) |
| --- | --- | --- | --- | --- |
| > 10 | 55.3 | 11.6 |  | O=C(O)CCCCCCNS(=O)(=O)c1ccccc1 |
| 10 | 4.6 | 4.35 |  | O=C(O)CCCCCCCCCCNS(=O)(=O)c1ccccc1 |
| > 10 | 6.4 | 3.48 |  | O=C(O)CCCCCCCCCCCNS(=O)(=O)c1ccccc1 |
| 0.4 | 1.6 | 0.41 |  | O=C(O)CCCCCCCCNS(=O)(=O)c1ccccc1 |
| 0.7 | 2.8 | 0.29 |  | O=C(O)CCCCCCCNS(=O)(=O)c1ccccc1 |
| 0.048 |  | 0.041 |  | O=C(O)CCC/C=C\CCCNS(=O)(=O)c1ccccc1 |
| 0.006 | 0.0014 | 0.0029 |  | O=C(O)CCC/C=C\C[C@@H]1C(NS(=O)(=O)c2ccccc2)C2CC[C@@H]1C2 (some centres not stated) |

— ChEMBL document CHEMBL1125265, “FTIR spectral study of intramolecular hydrogen bonding in thromboxane A2 receptor antagonist S-145 and related compounds. 3. Conformation and activity of S-145 analogues” (J Med Chem, 1991)
